Data reported in PMC9073091 (RSC Advances, 2019).
Where no end group is shown, it is not given here.

Tests used:
[1] = Stability of SP in acidified rat plasma and blood; assay type: in vitro ADME
Method in brief: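 Blood was acidified with 0.3% perchloric acid. Low- and high-level samples (five replicates each) were held as follows: whole blood at 0 °C for 1 h; […] for 1 h before processing; extracts at 25 °C for 1 h; reconstituted samples in the autosampler at 4 °C for 24 h; plasma at −70 °C for 60 days; and three freeze–thaw cycles (−70 °C to ambient). Read-out was accuracy as deviation from nominal, with acceptance within 15%.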

[2] = Pharmacokinetic study after subcutaneous administration; assay type: in vivo, Sprague-Dawley rats
Method in brief: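 Twelve Sprague-Dawley rats (6 female, 6 male; 200 ± 20 g) were housed SPF at 22 ± 2 °C on a 12 h light–dark cycle and fasted about 12 h. Each received a single subcutaneous dose of 10 mg kg−1. Orbital blood was taken into pre-acidified EDTA-K2 tubes at 0, 0.5, 1, 2, 3, 5, 10, 20, 30, 45 and 60 min and iced; plasma was spun and analysed by UHPLC-MS/MS (LLOQ 0.1 ng mL−1). Non-compartmental analysis; mean ± SD.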

Stability = assay type: in vitro ADME; details: rat
Method in brief: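 Rat blood was spiked at 150 ng mL−1 to compare three stabilisation factors. Anticoagulant (EDTA-K2 or heparin sodium) was tested at 25 °C and 0 °C. Protease inhibitors (pepstatin A, aprotinin, cOmplete cocktail, AEBSF) were tested at 25 °C. Acidification with H2SO4 or HClO4 (0.1–0.3%) was tested at 25 °C and 0 °C. Samples were taken before and at 2, 5, 10, 20, 30 and 60 min, precipitated with organic solvent, centrifuged and analysed by UHPLC-MS/MS. Half-lives were calculated.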

[3] = rats, subcutaneous 10 mg kg^−1, mean ± SD, n = 12

Substance: GQTYTSG [SP, GQTYTSG]
- Accuracy (stability) ([1]; blood, blood stability (0 °C for 1 h), 0.5 ng mL^−1): 114.4%
- Accuracy (stability) ([1]; blood, blood stability (0 °C for 1 h), 300 ng mL^−1): 104.1%
- Accuracy (stability) ([1]; plasma, auto-sampler stability (4 °C for 24 h), 0.25 ng mL^−1): 110.0%
- Accuracy (stability) ([1]; plasma, auto-sampler stability (4 °C for 24 h), 150 ng mL^−1): 106.7%
- Accuracy (stability) ([1]; plasma, freeze–thaw stability (three cycles), 0.25 ng mL^−1): 106.4%
- Accuracy (stability) ([1]; plasma, freeze–thaw stability (three cycles), 150 ng mL^−1): 94.7%
- Accuracy (stability) ([1]; plasma, long-term stability (−70 °C for 60 days), 0.25 ng mL^−1): 96.1%
- Accuracy (stability) ([1]; plasma, long-term stability (−70 °C for 60 days), 150 ng mL^−1): 94.0%
- Accuracy (stability) ([1]; plasma, post-preparation stability (25 °C for 1 h), 0.25 ng mL^−1): 90.8%
- Accuracy (stability) ([1]; plasma, post-preparation stability (25 °C for 1 h), 150 ng mL^−1): 105.3%
- Accuracy (stability) ([1]; plasma, short-term stability (0 °C for 1 h), 0.25 ng mL^−1): 96.4%
- Accuracy (stability) ([1]; plasma, short-term stability (0 °C for 1 h), 150 ng mL^−1): 96.0%
- Tmax ([2]; rat, in vivo, sc, 10 mg/kg): 1.75 min
- half-life ([2]; rat, in vivo, sc, 10 mg/kg): < 10 min
- CL (apparent total plasma clearance) [2, 3]: 17.9 ± 9.96 L/min
- Vz (total volume of distribution) [2, 3]: 230 ± 118 L
- half-life (Stability; half-life of SP in blood samples, blood acidified with 0.3% HClO4 (v/v), 0 °C): > 350 min
- half-life (Stability; half-life, 25 °C, in vitro): < 10 min
- half-life (Stability; whole blood, half-life of SP in blood samples, EDTA-K2 as anticoagulant, samples kept at 0 °C): 11.5 ± 0.22 min
- half-life (Stability; whole blood, half-life of SP in blood samples, blood acidified with 0.3% H2SO4 (v/v), 0 °C): > 350 min
